Published values from different studies.
Lines come from different studies, so protocols differ. pIC50: −log10 of the molar value.
PLA2G6: 85/88 kDa calcium-independent phospholipase A2 (PLA2G6, Homo sapiens, UniProt O60733)
SLC22A12: Solute carrier family 22 member 12 (SLC22A12, Homo sapiens, UniProt Q96S37)
HDAC7: Histone deacetylase 7 (HDAC7, Homo sapiens, UniProt Q8WUI4)
HDAC10: Polyamine deacetylase HDAC10 (HDAC10, Homo sapiens, UniProt Q969S8)
CSNK1A1: Casein kinase I isoform alpha (CSNK1A1, Homo sapiens, UniProt P48729)

For `O=CCCCCCCCC(=O)C(F)(F)F`, the pIC50 was 4.39 (PLA2G6; enzyme activity; inhibitor).
`O=C(O)CCc1nccc2c3ccccc3n(Cc3ccc(Br)c4ccccc34)c12` has a pIC50 of 4.86 (SLC22A12; transporter uptake; inhibitor; radiometric).
`O=C(NO)c1ccc(Cn2cnc3c(Nc4cccc([N+](=O)[O-])c4)ncnc32)cc1` gave a pIC50 of 6.93 (HDAC7; enzyme activity; inhibitor).
For `CN(CCCCCCNC(=O)COc1ccc(C2CCC(=O)NC2=O)cc1)Cc1cn(Cc2ccc(C(=O)NO)cc2)c2ccccc12` (centres unmarked), the pIC50 was 7.92 (HDAC10; enzyme activity; inhibitor; fluorescence).
`O=C(CCCCc1ccc(CO)cc1)C(F)(F)F` gave a pIC50 of 5.96 (PLA2G6; enzyme activity; inhibitor).
The pIC50 of `Cc1ncc(-c2cc3cc(-c4c(C)ccc(O)c4C)cnc3[nH]2)cn1` is reported as 7.72 (Membrane-associated tyrosine- and threonine-specific cdc2-inhibitory kinase (PKMYT1, Homo sapiens, UniProt Q99640); cell-free assay; TR-FRET).
The pIC50 of `O=C1CCC(N2C(=O)c3cccc(NCC(=O)OCCCCc4cn(CCCCCCN5CCc6c(c7ccccc7n6Cc6ccc(C(=O)NO)cc6)C5)nn4)c3C2=O)C(=O)N1` (centres unmarked) is reported as 7.77 (HDAC10; enzyme activity; inhibitor; fluorescence).
`Nc1ncnc2c1ncn2[C@@H]1O[C@H](CSCC[C@H](N)C(=O)O)[C@@H](O)[C@H]1O` gave a pIC50 of 5.68 (Histone-lysine N-methyltransferase SETD2 (SETD2, Homo sapiens, UniProt Q9BYW2); enzyme activity; inhibitor).
`CC(C)C1=CC2=CC(=O)[C@H]3C(C)(C)CCC[C@]3(C)C2=C(O)C1=O` (racemic) has a pIC50 of 6.92 (Farnesyl pyrophosphate synthase (FDPS, Homo sapiens, UniProt P14324); enzyme activity; inhibitor).
`O=C(CCCCCCCCO)C(F)(F)F` gave a pIC50 of 4.90 (PLA2G6; enzyme activity; inhibitor).
With `Oc1ccn2nc(-c3ccc(F)cc3)c(-c3ccncc3)c2c1` the pIC50 was 6.08 (CSNK1A1; enzyme activity; inhibitor; ADP detection).
`COc1ccc(N(Cc2csc(-c3ccc(C)cc3)n2)C(=O)CCCCCC(=O)NO)cc1` has a pIC50 of under 5.00 (HDAC7; enzyme activity; inhibitor).
`Oc1ccc2c(-c3ccncc3)c(-c3ccc(F)cc3)nn2c1` gave a pIC50 of 5.80 (CSNK1A1; enzyme activity; inhibitor; ADP detection).
The pIC50 of `CC(C)(O)c1coc(S(=O)(=O)NC(=O)c2cc3ccccc3n2Cc2ccc(Br)c3ccccc23)c1` is reported as 5.01 (SLC22A12; transporter uptake; inhibitor; radiometric).
`COc1ccc2c(-c3ccncc3)c(-c3ccc(F)cc3)nn2c1` has a pIC50 of 5.62 (CSNK1A1; enzyme activity; inhibitor; ADP detection).
The pIC50 of `CCc1oc2cc(F)ccc2c1C(=O)c1cc(Br)c(O)c(Br)c1` is reported as 7.74 (SLC22A12; transporter uptake; inhibitor; radiometric; oocytes).
`COc1ccn2nc(-c3ccc(F)cc3)c(-c3ccncc3)c2c1` has a pIC50 of 5.68 (CSNK1A1; enzyme activity; inhibitor; ADP detection).
`Cn1cc(-c2ccnc3ccccc23)c(-c2ccccn2)n1` gave a pIC50 of 5.82 (CSNK1A1; enzyme activity; inhibitor; ADP detection).
With `CCCS(=O)(=O)NC(=O)c1cc2ccccc2n1Cc1ccc(C2CC2)c2ccccc12` the pIC50 was 5.25 (SLC22A12; transporter uptake; inhibitor; radiometric).
With `Fc1ccc(Cc2[nH]nc(-c3ccccn3)c2-c2ccnc3ccccc23)cc1` the pIC50 was 4.96 (CSNK1A1; enzyme activity; inhibitor; ADP detection).
`Fc1ccc(-c2nn3cc(C(F)(F)F)ccc3c2-c2ccncc2)cc1` gave a pIC50 of under 4.82 (CSNK1A1; enzyme activity; inhibitor; ADP detection).
`COc1ccc(N(Cc2csc(-c3ccccc3)n2)C(=O)CCCCCC(=O)NO)cc1` has a pIC50 of under 5.00 (HDAC7; enzyme activity; inhibitor).
For `CC(C)(C)c1ccn2nc(-c3ccc(F)cc3)c(-c3ccncc3)c2c1`, the pIC50 was 5.06 (CSNK1A1; enzyme activity; inhibitor; ADP detection).
The pIC50 of `Oc1ccccc1-c1n[nH]cc1-c1ccnc2ccccc12` is reported as 5.51 (CSNK1A1; enzyme activity; inhibitor; ADP detection).
`Cc1ccc(S(=O)(=O)NC(=O)c2cc3ccccc3n2Cc2ccc(C3CC3)c3ccccc23)cc1` has a pIC50 of 4.85 (SLC22A12; transporter uptake; inhibitor; radiometric).
The pIC50 of `c1ccc(Cn2cc(-c3ccnc4ccccc34)c(-c3ccccn3)n2)cc1` is reported as 5.23 (CSNK1A1; enzyme activity; inhibitor; ADP detection).
`CN1CCC(CNc2ccc3ncc(-c4cccc(OC(F)(F)F)c4)n3n2)CC1` gave a pIC50 of 5.08 (Beta-2 adrenergic receptor (ADRB2, Homo sapiens, UniProt P07550); cAMP; antagonist).
With `CN(CCCCCCNC(=O)CNc1cccc2c1C(=O)N(C1CCC(=O)NC1=O)C2=O)Cc1cn(Cc2ccc(C(=O)NO)cc2)c2ccccc12` (centres unmarked) the pIC50 was 8.15 (HDAC10; enzyme activity; inhibitor; fluorescence).
For `c1ccc(-c2occc2-c2ccnc3ccccc23)nc1`, the pIC50 was under 4.52 (CSNK1A1; enzyme activity; inhibitor; ADP detection).
